From ChEMBL document CHEMBL2424625, “Synthesis and structure-activity relationships of novel indazolyl glucocorticoid receptor partial agonists” (Bioorg Med Chem Lett, 2013) come the findings set out here.

In assay [1] the target is T1, Glucocorticoid receptor (Homo sapiens, UniProt P04150).
T1 sequence (P04150 whole entry): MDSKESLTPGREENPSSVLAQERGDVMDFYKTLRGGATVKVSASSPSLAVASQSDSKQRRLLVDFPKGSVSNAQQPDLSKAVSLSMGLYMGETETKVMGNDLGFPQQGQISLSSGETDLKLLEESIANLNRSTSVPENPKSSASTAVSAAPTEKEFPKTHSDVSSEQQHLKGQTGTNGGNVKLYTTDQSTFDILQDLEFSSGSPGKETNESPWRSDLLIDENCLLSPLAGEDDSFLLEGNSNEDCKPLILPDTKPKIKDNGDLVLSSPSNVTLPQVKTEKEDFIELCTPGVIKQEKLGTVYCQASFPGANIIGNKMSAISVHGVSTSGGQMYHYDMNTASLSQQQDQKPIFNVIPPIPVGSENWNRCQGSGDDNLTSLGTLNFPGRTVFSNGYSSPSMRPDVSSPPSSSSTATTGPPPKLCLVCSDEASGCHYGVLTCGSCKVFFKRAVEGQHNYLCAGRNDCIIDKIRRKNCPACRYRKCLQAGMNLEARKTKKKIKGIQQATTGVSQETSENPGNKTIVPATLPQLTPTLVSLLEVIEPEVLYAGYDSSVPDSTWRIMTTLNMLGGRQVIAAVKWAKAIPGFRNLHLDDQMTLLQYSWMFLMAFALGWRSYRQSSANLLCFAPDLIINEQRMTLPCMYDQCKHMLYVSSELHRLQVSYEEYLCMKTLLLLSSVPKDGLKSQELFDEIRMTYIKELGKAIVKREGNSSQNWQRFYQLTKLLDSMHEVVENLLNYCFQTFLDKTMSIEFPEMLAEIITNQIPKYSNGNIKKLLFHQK
Briefly: Transrepression activity at glucocorticoid receptor in human A549 cells assessed as inhibition of IL1beta-stimulated NFkappaB-dependent E-selectin transcription by luciferase reporter gene assay. The class given is cell-based. In general terms: A reporter such as luciferase makes a cellular process visible.

For assay [2], the target named is T1, Glucocorticoid receptor. The experiment in a line: Transactivation activity at glucocorticoid receptor ligand binding domain (unknown origin) expressed in human Hela cells co-expressing GAL4 DNA binding domain assessed as NP-1-stimulated GRE activation by luciferase reporter gene assay. In kind it is cell-based.
In assay [3] the target is T1, Glucocorticoid receptor. The experiment in a line: Transrepression activity at glucocorticoid receptor in human A549 cells assessed as inhibition of PMA-stimulated AP1 response element by luciferase reporter gene assay. In kind it is cell-based.
Assay [4] concerns the target T2, Glucocorticoid receptor (Homo sapiens) (UniProt P04150).
T2 sequence (whole entry): T1 sequence (P04150 whole entry)
Briefly: Transrepression activity at glucocorticoid receptor in human A549 cells assessed as inhibition of IL1beta-stimulated NFkappaB-dependent E-selectin transcription by luciferase reporter gene assay relative to dexamethasone. In kind it is cell-based. The procedure, abridged: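 In A549 lung epithelial cells, NFkB activity was induced with IL-1β (0.5 ng/ml). Inhibition was quantitated as decreased luciferase activity. […] Values are means of two or more experiments in triplicate.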

The target in assay [5] is T1, Glucocorticoid receptor. The experiment in a line: Binding affinity to glucocorticoid receptor (unknown origin) by fluorescence assay.
Assay [6] has as its target T2, Glucocorticoid receptor (Homo sapiens). The experiment in a line: Transrepression activity at glucocorticoid receptor in human A549 cells assessed as inhibition of PMA-stimulated AP1 response element by luciferase reporter gene assay relative to dexamethasone. The class given is cell-based. The procedure, abridged:
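Transrepression of AP-1 was run in A549 lung epithelial cells. […] Values are means of two or more experiments in triplicate.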

For assay [7] the target is unchanged. The experiment in a line: Transactivation activity at glucocorticoid receptor ligand binding domain (unknown origin) expressed in human Hela cells co-expressing GAL4 DNA binding domain assessed as NP-1-stimulated GRE activation by luciferase reporter gene assay relative to dexamethasone. In kind it is cell-based. The procedure, abridged:
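HeLa line (NP-1) stably transfected with a GR-LBD chimera cloned into a GAL4 luciferase reporter was run in agonist mode. Direct GR-LBD activation was read as increased luciferase activity. […] Values are means of two or more experiments in triplicate.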

For assay [8] the target is unchanged. The experiment in a line: Partial agonist activity at glucocorticoid receptor (unknown origin) by fluorescence assay.

Activity calls are given as the source filed them. The calls are words filed in the database; no cut-off is given here. Some results are limits rather than exact numbers.

As usually defined, the EC50 is the concentration at which the effect is half-maximal. Usually Ki stands for a measure of affinity in units of concentration, obtained from inhibition or displacement. A high value points to lower affinity. For the molecule `CC(C)(C)CC(=O)NCC(C)(C)[C@@H](c1ccccc1)c1ccc2c(cnn2-c2ccc(F)cc2)c1`, the values for the EC50 in assay [1], in assay [2] and in assay [3] were 0.138 µM, more than 10 µM and 0.215 µM, respectively. Besides, the Efficacy stood at 46% in assay [4] and 62% in assay [6]. In assay [5], the Ki was 0.0019 µM.
Turning to `CC(CNC(=O)CC(F)(F)F)[C@@H](c1ccccc1)c1ccc2c(cnn2-c2ccc(F)cc2)c1` (single isomer, unassigned) [listing 1 of 2 here], the concentration giving a half-maximal response (EC50) in assay [2] was found to be 0.374 µM; in assay [3] it was 0.052 µM. In assay [5], the inhibitory constant (Ki) is 0.0023 µM.
On to `CC(C)C[C@@H](c1ccc2c(cnn2-c2ccc(F)cc2)c1)C(C)(C)CNC(=O)NC(C)(C)C`, for which the concentration for a half-maximal effect (EC50) was 0.0113 µM in assay [1], 0.126 µM in assay [2] and 0.025 µM in assay [3]. In addition, the values for the Efficacy in assay [7], in assay [4] and in assay [6] were 86%, 94% and 100%, respectively. Besides, the affinity in assay [5] corresponds to a Ki of 0.0036 µM.
In the case of `CC(C)(CNS(C)(=O)=O)[C@@H](c1ccccc1)c1ccc2c(cnn2-c2ccc(F)cc2)c1`, the EC50 in assay [1] was 0.0191 µM; in assay [2], 0.148 µM; in assay [3], 0.0205 µM. The Efficacy in assay [7] turned out to be 32%; in assay [4], 97%; in assay [6], 86%. Besides, affinity in assay [5] was put at a Ki of 0.00053 µM.
For `CCS(=O)(=O)NCC(C)(C)[C@@H](c1ccccc1)c1ccc2c(cnn2-c2ccc(F)cc2)c1`, the half-maximal effective concentration (EC50) came out at 0.0156 µM in assay [1], 0.214 µM in assay [2] and 0.0288 µM in assay [3]. The figures for the Efficacy in assay [7], in assay [4] and in assay [6] were 19%, 87% and 84%, respectively. Besides, the Ki in assay [5] stood at 0.00072 µM.
As to `CC(C)C[C@@H](c1ccc2c(cnn2-c2ccc(F)cc2)c1)C(C)(C)CNC(=O)CC(F)(F)F`, the EC50 came out at 0.038 µM in assay [1], 0.262 µM in assay [2] and 0.061 µM in assay [3]. Besides, the Efficacy in assay [7] turned out to be 81%; in assay [4], 96%; in assay [6], 101%. In assay [5], the inhibition constant Ki came out at 0.0013 µM.
For `CC(C)(CNS(=O)(=O)C1CC1)[C@@H](c1ccccc1)c1ccc2c(cnn2-c2ccc(F)cc2)c1`, the half-maximal effective concentration (EC50) was 0.0293 µM in assay [1], 0.261 µM in assay [2] and 0.0268 µM in assay [3]. The figures for the Efficacy in assay [7], in assay [4] and in assay [6] were 19%, 82% and 76%, respectively. The molecule also showed a Ki in assay [5] of 0.00115 µM.
For `CC(C)(CNC(=O)Cc1ccccc1)[C@@H](c1ccccc1)c1ccc2c(cnn2-c2ccc(F)cc2)c1`, the Efficacy in assay [7] was determined as 100%; in assay [6], 33%. The EC50 in assay [2] turned out to be 0.977 µM; in assay [3] it was 2.52 µM.
Turning to `CC(=O)NCC(C)(C)[C@@H](c1ccccc1)c1ccc2c(cnn2-c2ccc(F)cc2)c1`, the EC50 in assay [1] is 1.15 µM; in assay [3], more than 5 µM. For the same molecule, in assay [4], the Efficacy is 58%. The same molecule came in with an inhibition constant Ki in assay [5] of 0.0024 µM.
Turning to `CC(CNS(C)(=O)=O)[C@@H](c1ccccc1)c1ccc2c(cnn2-c2ccc(F)cc2)c1` (stereo partly drawn), the EC50 in assay [1] worked out at 0.0014 µM; in assay [2], 0.024 µM; in assay [3] it was 0.0084 µM. In addition, the Efficacy in assay [7] is 101%; in assay [4], 105%; in assay [6], 100%. The affinity in assay [5], expressed as Ki, was 0.00093 µM.
For the molecule `CC(CNS(=O)(=O)CC(F)(F)F)[C@@H](c1ccccc1)c1ccc2c(cnn2-c2ccc(F)cc2)c1` (stereo partly drawn), the concentration giving a half-maximal response (EC50) worked out at 0.00066 µM in assay [1], 0.026 µM in assay [2] and 0.0052 µM in assay [3]. Also, the Efficacy in assay [7] turned out to be 112%; in assay [4], 105%; in assay [6] it was 97%. Further, the affinity in assay [5], expressed as Ki, was 0.00134 µM.
In the case of `CC(CNC(=O)CC(F)(F)F)[C@@H](c1ccccc1)c1ccc2c(cnn2-c2ccc(F)cc2)c1` (stereo in doubt; 3i) [listing 1 of 2 here], the concentration for a half-maximal effect (EC50) is 0.0207 µM in assay [2] and 0.0075 µM in assay [3]. The molecule also yielded a Ki in assay [5] of 0.0024 µM.
Regarding `CC(C)C[C@@H](c1ccc2c(cnn2-c2ccc(F)cc2)c1)C(C)(C)CNC(=O)NCC(F)(F)F`, the results for the EC50 in assay [1], in assay [2] and in assay [3] were 0.087 µM, 0.501 µM and 0.118 µM, respectively. The figures for the Efficacy in assay [7], in assay [4] and in assay [6] were 58%, 85% and 86%, respectively. In assay [5], this molecule displayed an inhibition constant Ki of 0.00142 µM.
Take `CC(C)(CNC(=O)NCC(F)(F)F)[C@@H](c1ccccc1)c1ccc2c(cnn2-c2ccc(F)cc2)c1`: the EC50 is 0.393 µM in assay [1], more than 10 µM in assay [2] and 0.252 µM in assay [3]. The Efficacy in assay [4] was found to be 55%; in assay [6], 66%. The molecule also showed a Ki in assay [5] of 0.0102 µM.
For the molecule `CCCS(=O)(=O)NCC(C)(C)[C@@H](c1ccccc1)c1ccc2c(cnn2-c2ccc(F)cc2)c1`, the values for the concentration for a half-maximal effect (EC50) in assay [1], in assay [2] and in assay [3] were 0.086 µM, more than 10 µM and 0.143 µM, respectively. The values for the Efficacy in assay [4] and in assay [6] were 63% and 66%, respectively. The same molecule registered an inhibitory constant (Ki) in assay [5] of 0.00151 µM.
`CC(CNC(=O)CC(F)(F)F)[C@@H](c1ccccc1)c1ccc2c(cnn2-c2ccc(F)cc2)c1` (single isomer, unassigned) [listing 2 of 2 here]: the Efficacy in assay [7] was found to be 52%; in assay [6], 84%.
`CC(C)(CNC(=O)C(F)(F)F)[C@@H](c1ccccc1)c1ccc2c(cnn2-c2ccc(F)cc2)c1`: the values for the EC50 in assay [1], in assay [2] and in assay [3] were 0.124 µM, more than 10 µM and 0.725 µM, respectively. In addition, the Efficacy is 39% in assay [4] and 44% in assay [6]. In addition, the inhibition constant Ki in assay [5] came to 0.00174 µM.
Turning to `CC(C)(C)C(=O)NCC(C)(C)[C@@H](c1ccccc1)c1ccc2c(cnn2-c2ccc(F)cc2)c1`, the values for the EC50 in assay [1], in assay [2] and in assay [3] were 0.023 µM, 0.394 µM and 0.078 µM, respectively. Also, the Efficacy in assay [7] was determined as 25%; in assay [4], 80%; in assay [6] it was 100%. For the same molecule, in assay [8], the result was Active. This molecule returned a Ki in assay [5] of 0.002 µM.
On to `CCS(=O)(=O)NCC(C)[C@@H](c1ccccc1)c1ccc2c(cnn2-c2ccc(F)cc2)c1` (stereo partly drawn), for which the results for the EC50 in assay [1], in assay [2] and in assay [3] were 0.0018 µM, 0.0128 µM and 0.0043 µM, respectively. In addition, the Efficacy is 111% in assay [7], 100% in assay [4] and 96% in assay [6]. For the same molecule, the affinity in assay [5] corresponds to a Ki of 0.00087 µM.
`CC(CNC(=O)CC(F)(F)F)[C@@H](c1ccccc1)c1ccc2c(cnn2-c2ccc(F)cc2)c1` (stereo in doubt; 3i) [listing 2 of 2 here]: the Efficacy was found to be 102% in assay [7] and 88% in assay [6].
